Assay outcomes as filed in PubChem BioAssay.
Myeloid diff 2 – compounds promoting myeloid differentiation; 1% of 360,000 active; ER-HoxA9 myeloid progenitors, lysozyme-GFP differentiation, flow cytometry; AID 624256; calls only at 10 µM;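 active = normalized GFP-positive differentiation at or above the plate's own cutoff, the solvent-only control mean plus 3 SD; inconclusive = no clear call, values can overlap the other calls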;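 also: cells exposed to compound for four days before flow analysis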
NR2E3 ag-1 – agonists of human nuclear receptor NR2E3 | Q9Y5X4 | GST-NR2E3/biotin-RetCOR TR-FRET, 1536-well | inhibition of corepressor binding, % at 4.78 µM | 0.12% of 320,000 active;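 active = percent inhibition above the cutoff of mean plus 3 SD of all tested compounds, set per screening campaign, cut at about 20% in these data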;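 also: 0% = DMSO wells and 100% = biotin wells as full block of FRET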
Target sequence (Q9Y5X4 whole entry, looked up): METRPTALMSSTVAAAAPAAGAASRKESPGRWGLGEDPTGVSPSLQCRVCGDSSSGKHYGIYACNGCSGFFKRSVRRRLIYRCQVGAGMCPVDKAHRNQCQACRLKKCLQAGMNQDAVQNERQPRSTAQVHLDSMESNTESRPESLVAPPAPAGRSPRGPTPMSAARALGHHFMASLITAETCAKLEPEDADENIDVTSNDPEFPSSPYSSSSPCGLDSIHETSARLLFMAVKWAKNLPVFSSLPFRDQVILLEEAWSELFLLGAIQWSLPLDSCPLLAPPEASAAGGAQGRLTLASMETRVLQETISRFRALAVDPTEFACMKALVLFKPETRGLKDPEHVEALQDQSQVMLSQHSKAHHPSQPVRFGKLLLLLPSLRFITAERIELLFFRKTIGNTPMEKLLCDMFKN
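Test system: GST-NR2E3 and biotin-RetCOR proteins | Quantity: 1.35 nM GST-tagged NR2E3 final | Medium: Tris pH 7.5 | Also added: 7 nM biotin-RetCOR | Dosing: Compound at 4.8 µM, single dose | Timing: 5 h at 4 °C | Detection: Time-resolved FRET | Read-out basis: Percent inhibition | Benchmarks: Biotin wells as high control, 0.6% DMSO wells as low control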
GAA850 FXN act – activators of GAA850 frataxin (FXN) promoter | HEK293 lucGAA850 FXN promoter luciferase reporter, 24 h; percent of 10 µM SAHA response | activation, % at 6 µM | 0.56% of 360,000 active | AID 540364;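 active = activation above the average of all compounds screened plus 3 SD, cutoff fixed separately per campaign, cut at about 7.5% in these data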;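 also: 0% = DMSO wells and 100% = 10 µM SAHA wells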
NR2E3 ag-2 – human photoreceptor-specific nuclear receptor agonism; CHO-S Gal4-NCOR/VP16-NR2E3 two-hybrid, luciferase; Q9Y5X4; 0.35% of 360,000 active; inhibition of corepressor binding, % at 3.98 µM; AID 602229;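 active = inhibition above the mean of all tested compounds plus 3 SD, cut at about 70% in these data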;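 also: 0% = DMSO with NR2E3 transfected cells and 100% = cells lacking NR2E3 construct; higher means lower luciferase signal from less NR2E3 corepressor binding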
T cell modulator – T cell immune modulation candidate | 0.068% of 330,000 active | 2C CD8+ T cell-vesicle binding, flow cytometry; stronger effect = lower value | response (vesicle binding), % at 7 µM;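 active = response, share of CD8 T cells binding vesicles, and their 90th percentile fluorescence all below set limits, cut at about 80% in these data, passing the limit was not always enough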;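 also: values below 100% mean blocked vesicle binding to the CD8+ T cells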
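material = purified 2C TCR transgenic mouse naive CD8+ T cells | controls = Unloaded micro-vesicles (low), QL9 vesicles with 0.7% DMSO (high) | detection = cytometric PE anti-B7-1 and Alexa647 anti-CD8 signals after 1% paraformaldehyde fixation | incubation = binding step 1.5 h, 37 °C, antibody labelling 20 min, ice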
GAA30 FXN cntr – counter-screen for GAA850 frataxin promoter activators: GAA30 promoter activation | HEK293 lucGAA30 FXN promoter luciferase, 24 h; DMSO = 0%, 5 µM ipriflavone = 100% | shares compounds with GAA850 FXN act | 66% of 1,900 active | activation, % at 6 µM;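 active = mean activation above the mean of solvent-only control wells plus 3 SD, cut at about 22% in these data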;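 also: counterscreen of GAA850 promoter hits where activity marks nonselective or luminescence artifacts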
FXN GAA850 conf – GAA850 FXN promoter activation confirmation | 86% of 1,900 active | HEK293 lucGAA850 FXN promoter luciferase reporter, 24 h; 100% = activation by SAHA | AID 588351 | activation, % at 6 µM | shares compounds with GAA850 FXN act;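 active = mean activation above a set limit taken from the primary screen, cut at about 8% in these data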;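 also: 0% = DMSO wells and 100% = 10 µM SAHA wells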
An asterisk follows results filed as active; i = inactive; ? = inconclusive; . = no result shown; + = active, no number. Compounds with a hit are over-represented: about 2% of the library has one in this group of screens.

SMILES	Myeloid diff 2	NR2E3 ag-1	GAA850 FXN act	NR2E3 ag-2	T cell modulator	GAA30 FXN cntr	FXN GAA850 conf
CC1(C(=O)Nc2cnc3ccccc3c2)CCN1C(=O)CC(c1ccccc1)c1ccccc1 (stereo not given)	i	.	0	15	.	.	.
O=C(OCc1cn([C@@H]2CN(C(=O)C3CCCCC3)[C@@H](c3ccc(Cl)cc3)C[C@H]2O)nn1)c1ccccc1	i	.	-1	-4	.	.	.
CC(C)c1ccc(/C=N/Nc2ccc(C(=O)O)cc2)cc1	i	3	-5	-1	433	.	.
CC(C)(C)OC(=O)NCCc1onc(-c2ccc([N+](=O)[O-])cc2)c1C(=O)O	i	.	0	1	.	.	.
CCOc1ccc(OCc2ccc(C(=O)NC(C)(C)C)o2)cc1	i	.	4	6	142	.	.
O=C(NCc1ccc(F)cc1)c1cc(C2CCCCN2S(=O)(=O)c2ccc(F)cc2F)on1 (stereo not given)	i	.	3	-35	.	.	.
COc1ccc(N2C(=O)CC(N(CCc3ccc(OC)c(OC)c3)C(=S)Nc3ccccc3)C2=O)cc1 (stereo not given)	i	2	8.4*	-10	239	1	11*
CCCS(=O)(=O)NC(=O)C1(C)CCCN(C(=O)COCc2ccccc2)C1 (stereo not given)	i	.	-1	-29	.	.	.
NC1(C(=O)O)CSSC1	i	.	9.8*	-6	.	-20	25*
O=C(NCC1CCCO1)c1cc(-c2ccc(F)cc2)no1 (stereo not given)	i	3	11*	-64	310	85*	31*
CCn1c(SCC(=O)Nc2oc(-c3ccccc3)c(-c3ccccc3)c2C#N)nnc1-c1cc(OC)cc(OC)c1	i	-3	13*	-19	416	12	1
CCCn1c(N)c(C(=O)COC(=O)CNC(=O)c2ccc(C)c(C)c2)c(=O)n(C)c1=O	i	4	0	-39	466	.	.
O=C(Nc1nc([C@@H]2O[C@H](CO)[C@@H](O)[C@H](O)[C@H]2O)cs1)NC(c1ccccc1)c1ccccc1	i	.	0	-12	.	.	.
Cc1ccc(C(=O)O)cc1NC(=O)Nc1cccc2ccccc12	i	0	3	-5	267	.	.
Cc1ccnc(NC(=O)CNC(=O)COc2ccccc2)c1	i	1	7.9*	-30	161	100*	40*
Fc1cccc(F)c1/C=C/c1ccc2ccccc2n1	i	-2	8.0*	-178	195	108*	34*
COc1ccc(C(=O)/C=C/Sc2nc3ccccc3o2)cc1	i	-7	9.8*	-21	252	5	5
COc1ccc(Cl)cc1-c1noc([C@@H]2O[C@H](CO)[C@@H](O)[C@H]2O)n1	i	.	1	-21	.	.	.
Cc1ccc(-c2nc(CN3CCCCC3)cc(CN3CCCCC3)c2O)cc1	i	2	7.9*	-8	353	29*	17*
COc1ccc(OCc2cc(C(=O)N(C)C3CCOCC3)no2)c2ccccc12	?	-1	6	-95	389	.	.
C[C@@H]1CN([C@@H](C)CO)C(=O)CCCn2cc(nn2)CO[C@H]1CN(C)S(=O)(=O)c1cccs1	i	.	0	8	.	.	.
COc1cc(C(=O)Oc2c(CN3CCOCC3)cc(Cl)c3cccnc23)cc(OC)c1OC	+	-1	18*	31	528	-27	24*
CCc1ccc(/C=C2/SC(=S)N(CCCC(=O)Nc3cccc(C(=O)O)c3)C2=O)cc1	i	.	-7	-30	.	.	.
Cc1nonc1C(=O)N/N=C/c1ccc(O)c(O)c1	i	1	9.4*	-19	152	30*	8.4*
CCCCn1c(SCCN2CCCCC2)nc2c1c(=O)n(C)c(=O)n2C	i	.	2	-20	.	.	.
SMILES	Myeloid diff 2	NR2E3 ag-1	GAA850 FXN act	NR2E3 ag-2	T cell modulator	GAA30 FXN cntr	FXN GAA850 conf
O=C(O)CCc1ccc(-c2ccc(Cl)cc2)o1	i	1	2	-58	228	.	.
COc1ccccc1NC(=O)c1cnc(SCC(=O)NCC2CCCO2)n(C)c1=O (stereo not given)	i	-1	9.5*	-36	296	18	24*
COc1ccc(C2c3cc(OC)c(OC)cc3CC3C(=O)OCC32)cc1OC (stereo not given)	i	.	1	-33	.	.	.
CC(C)c1cccc(-c2csc(C(O)c3cccc(Cl)c3)n2)c1 (stereo not given)	i	.	-1	27	.	.	.
O=C(NCCc1ccccc1)c1coc(=O)c(Br)c1	i	.	8.0*	28	257	-2	21*
CC(=O)NC(c1ccccc1)c1nc(-c2cc3ccccc3o2)cs1 (stereo not given)	i	.	3	-30	.	.	.
